Paper PMC2951064 (Journal of Medicinal Chemistry, 2010)

Assays:
[1] = tested on: wtBcr-Abl-Ba/F3; assay: Antiproliferative activity on wtBcr-Abl-Ba/F3; type: cell-based, murine; settings: for cellular Bcr-Abl inhibitory activity (in words): wild-type Bcr-Abl
[2] = tested on: parental Ba/F3; assay: Cytotoxicity on parental Ba/F3 cells; type: cell-based, murine; settings: Mus musculus, BaF3, read-out: cellular EC50 Wt-Ba/F3
How it was run: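 Untransfected IL-3-dependent Ba/F3 cells were grown in RPMI 1640 with 10% FBS, 1% L-glutamine and 10% WEHI-conditioned medium as the IL-3 source, at 37 °C under 5% CO2. Cells were exposed to test compound for 48 h, and viability was measured by CellTiter-Glo luminescence.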

[3] = tested on: E505K Bcr-Abl; assay: Antiproliferative activity on E505K Bcr-Abl mutant Ba/F3 cells; type: cell-based, murine; settings: Mus musculus, BaF3, read-out: cellular EC50 E505K
How it was run: (§1)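 IL-3-dependent murine Ba/F3 cells were transfected with a pEYK vector carrying p210 Bcr-Abl with the point mutation. Cells were grown in RPMI 1640 with 10% FBS, 1% L-glutamine and 25 μg/mL zeocin at 37 °C under 5% CO2. Test compound was applied for 48 h, and proliferation was read by CellTiter-Glo luminescence.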

[4] = tested on: T315I Bcr-Abl; assay: Antiproliferative activity on T315I Bcr-Abl mutant Ba/F3 cells; type: cell-based, murine; settings: for EC50: Mus musculus, BaF3, read-out: cellular EC50 T315I
How it was run: as §1

[5] = tested on: panel of 80 diverse kinases; settings: cited from earlier work
[6] = tested on: Y253H Bcr-Abl; settings: background statement, ref not given; cited from earlier work
[7] = tested on: E255V Bcr-Abl; settings: background statement, ref not given; cited from earlier work
[8] = tested on: 40 other tyrosine kinases; settings: cited from earlier work
[9] = tested on: T315I Bcr-Abl; settings: cited from earlier work

Structure (SMILES) | cellular Bcr-Abl inhibitory activity (in words) [1] | also measured
NC(=O)c1ccccc1-c1cc(Nc2ccc(OC(F)(F)F)cc2)ncn1 [5b] | inactive | –
CS(=O)(=O)Nc1ccc(-c2cc(Nc3ccc(OC(F)(F)F)cc3)ncn2)cc1 [5h] | – | EC50 [2]: > 10 µM; EC50 [3]: > 10 µM; EC50 [4]: > 10 µM
CN(c1ccc(OC(F)(F)F)cc1)c1cc(NCCN2CCOCC2)ncn1 [8a] | complete loss of cellular activity | –
COc1ccc(Nc2cc(NCCN3CCOCC3)ncn2)cc1 [8b] | complete loss of activity | –
FC(F)(F)Oc1ccc(Oc2cc(NCCN3CCOCC3)ncn2)cc1 [8d] | complete loss of cellular activity | –
FC(F)(F)Oc1ccc(-c2cc(NCCN3CCOCC3)ncn2)cc1 [8e] | complete loss of cellular activity | –
FC(F)(F)Oc1ccc(CNc2cc(NCCN3CCOCC3)ncn2)cc1 [8g] | completely inactive | –
FC(F)(F)Oc1ccc(Nc2ccnc(NCCN3CCOCC3)n2)cc1 [9d] | inactive | –
FC(F)(F)Oc1ccc(Nc2cncc(NCCN3CCOCC3)n2)cc1 [9e] | inactive | –
FC(F)(F)Oc1ccc(Nc2ccc(NCCN3CCOCC3)nn2)cc1 [9f] | inactive | –
CN(c1ccc(OC(F)(F)F)cc1)c1cc(-c2ccncc2)ncn1 [9g] | complete loss of cellular activity | –
Fc1ccc(Nc2cc(-c3ccncc3)ncn2)cc1 [9h] | complete loss in activity | –
FC(F)(F)c1ccc(Nc2cc(-c3ccncc3)ncn2)cc1 [9j] | retained some activity | –
FC(F)(F)Oc1ccc(Nc2ncnc(NCCN3CCOCC3)n2)cc1 [9l, N2-(2-morpholinoethyl)-N4-(4-(trifluoromethoxy)phenyl)-1,3,5-triazine-2,4-diamine] | inactive | –
CN1CCN(C(=O)c2cc3c(Nc4ccc(OC(F)(F)F)cc4)ncnc3s2)CC1 [14d] | – | EC50 [2]: > 10 µM; EC50 [3]: > 10 µM; fold more potent than 14c ([1]; cellular Bcr-Abl EC50, versus compound lacking N-methylation (14c)): approximately 10 fold; EC50 [4]: > 10 µM
NC(=O)c1cccc(-c2cc(Nc3ccc(OC(F)(F)F)cc3)ncn2)c1 [compound 1] | active | inhibition of biochemical activity of a panel of 80 diverse kinases (in words) [5]: did not inhibit; activity on Y253H mutant (in words) [6]: active; activity on E255V mutant (in words) [7]: active; inhibition of 40 other tyrosine kinases in cellular assays (in words) [8]: did not inhibit; activity on T315I gatekeeper mutant (in words) [4]: inactive
O=C(NCCO)c1cccc(-c2cc(Nc3ccc(OC(F)(F)F)cc3)ncn2)c1 [compound 2, N-(2-Hydroxyethyl)-3-(6-(4-(trifluoromethoxy)phenylamino)pyrimidin-4-yl)benzamide] | – | synergy with nilotinib on proliferation of T315I Bcr-Abl (in words) [9]: capable of synergizing
Cc1cn(-c2cc(NC(=O)c3ccc(C)c(Nc4nccc(-c5cccnc5)n4)c3)cc(C(F)(F)F)c2)cn1 [nilotinib, reference compound] | – | EC50 ([1]; Mus musculus, read-out: wt Bcr-Abl-Ba/F3 EC50): 0.04 µM
